Measured values published in ChEMBL document CHEMBL1909621, “Synthesis and biological evaluation of novel nitrogen- and sulfur-containing hetero-1,4-naphthoquinones as potent antifungal and antibacterial agents” (2011).
Converted amounts (≈) assume the structure as drawn. The source made the active and inactive calls. No cut-off for these calls is given here.

Experiments:
Type in all cases: functional
Escherichia coli [1] = experiment: Antibacterial activity against Escherichia coli B-906 at 0.5% after 24 hrs by diffusion technique
Escherichia coli [2] = experiment: Antibacterial activity against Escherichia coli B-906 at 0.1% after 24 hrs by diffusion technique
Staphylococcus aureus [3] = experiment: Antibacterial activity against Staphylococcus aureus 209-P at 0.5% after 24 hrs by diffusion technique
Staphylococcus aureus [4] = experiment: Antibacterial activity against Staphylococcus aureus 209-P at 0.1% after 24 hrs by diffusion technique
Mycobacterium [5] = experiment: Antibacterial activity against Mycobacterium luteum b-917 at 0.5% after 24 hrs by diffusion technique
Mycobacterium [6] = experiment: Antibacterial activity against Mycobacterium luteum b-917 at 0.1% after 24 hrs by diffusion technique
Yamadazyma tenuis [7] = experiment: Antifungal activity against Candida tenuis VKM Y-70 at 0.5% after 48 to 72 hrs by diffusion technique
Summary of the method: (§1)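 Fungi. Disk diffusion: 10⁹ spores (cells)/1 mL inoculum. Incubated 48–72 h at 28–30 °C. Zone around disk measured, with a nystatin control disk. Serial dilution: compounds dissolved in DMSO and diluted into wort agar, then inoculated. Incubated at 30 °C for 24–72 h. MIC recorded.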

Yamadazyma tenuis [8] = experiment: Antifungal activity against Candida tenuis VKM Y-70 at 0.1% after 48 to 72 hrs by diffusion technique; summary of the method: as §1
Aspergillus niger [9] = experiment: Antifungal activity against Aspergillus niger F-1119 at 0.5% after 48 to 72 hrs by diffusion technique; summary of the method: as §1
Aspergillus niger [10] = experiment: Antifungal activity against Aspergillus niger F-1119 at 0.1% after 48 to 72 hrs by diffusion technique; summary of the method: as §1
Escherichia coli [11] = experiment: Antibacterial activity against Escherichia coli B-906 after 24 to 72 hrs by serial dilution technique
Staphylococcus aureus [12] = experiment: Antibacterial activity against Staphylococcus aureus 209-P after 24 to 72 hrs by serial dilution technique
Mycobacterium [13] = experiment: Antibacterial activity against Mycobacterium luteum b-917 after 24 to 72 hrs by serial dilution technique
Yamadazyma tenuis [14] = experiment: Antifungal activity against Candida tenuis VKM Y-70 after 24 to 72 hrs by serial dilution technique; summary of the method: as §1
Aspergillus niger [15] = experiment: Antifungal activity against Aspergillus niger F-1119 after 24 to 72 hrs by serial dilution technique; summary of the method: as §1

| Molecule | diameter of the inhibition zone (DIZ) (Escherichia coli [1]) | diameter of the inhibition zone (DIZ) (Escherichia coli [2]) | diameter of the inhibition zone (DIZ) (Staphylococcus aureus [3]) | diameter of the inhibition zone (DIZ) (Staphylococcus aureus [4]) | diameter of the inhibition zone (DIZ) (Mycobacterium [5]) | diameter of the inhibition zone (DIZ) (Mycobacterium [6]) | diameter of the inhibition zone (DIZ) (Yamadazyma tenuis [7]) | diameter of the inhibition zone (DIZ) (Yamadazyma tenuis [8]) | diameter of the inhibition zone (DIZ) (Aspergillus niger [9]) | diameter of the inhibition zone (DIZ) (Aspergillus niger [10]) | inhibition (Escherichia coli [11]) | inhibition (Staphylococcus aureus [12]) | inhibition (Mycobacterium [13]) | MIC (Yamadazyma tenuis [14]) | inhibition (Aspergillus niger [15]) | MIC (Staphylococcus aureus [12]) | MIC (Mycobacterium [13]) | MIC (Aspergillus niger [15]) | inhibition zone (IZ) (Yamadazyma tenuis [8]) | inhibition (Yamadazyma tenuis [14]) |
| --- | --- | --- | --- | --- | --- | --- | --- | --- | --- | --- | --- | --- | --- | --- | --- | --- | --- | --- | --- | --- |
| O=C1C(Cl)=C(SCCCCCCCCCO)C(=O)c2ccccc21 | 0 mm | 0 mm | 0 mm | 0 mm | 0 mm | 0 mm | 0 mm | 0 mm | 0 mm | 0 mm | inactive | inactive | inactive | 31.2 µg/mL (≈ 85 µM) | inactive | – | – | – | – | – |
| CN[C@H](CC(C)C)C(=O)N[C@H]1C(=O)N[C@@H](CC(N)=O)C(=O)N[C@H]2C(=O)N[C@H]3C(=O)N[C@H](C(=O)N[C@H](C(=O)O)c4cc(O)cc(O)c4-c4cc3ccc4O)[C@H](O)c3ccc(c(Cl)c3)Oc3cc2cc(c3O[C@@H]2O[C@H](CO)[C@@H](O)[C@H](O)[C@H]2O[C@H]2C[C@](C)(N)[C@H](O)[C@H](C)O2)Oc2ccc(cc2Cl)[C@H]1O [VANCOMYCIN] | – | 14 mm | – | 15 mm | – | 18 mm | – | – | – | – | – | – | – | – | – | – | – | – | – | – |
| CCOC1=C(SCCCCO)C(=O)c2ccccc2C1=O | 0 mm | 0 mm | 19.4 mm | 12 mm | 25.4 mm | 14.7 mm | 14.7 mm | 8.4 mm | 10 mm | 0 mm | inactive | – | – | 15.6 µg/mL (≈ 50.9 µM) | – | 250 µg/mL (≈ 816 µM) | 31.2 µg/mL (≈ 102 µM) | 31.2 µg/mL (≈ 102 µM) | – | – |
| O=C1C(Cl)=C(SCc2ccc(Cl)cc2)C(=O)c2ccccc21 | 0 mm | 0 mm | 7 mm | 0 mm | 0 mm | 0 mm | 14 mm | 10 mm | 7 mm | 0 mm | inactive | inactive | – | 15.6 µg/mL (≈ 44.7 µM) | – | – | 500 µg/mL (≈ 1430 µM) | 15.6 µg/mL (≈ 44.7 µM) | – | – |
| O=C1C(Sc2nc3ccc([N+](=O)[O-])cc3s2)=C(Sc2nc3ccc([N+](=O)[O-])cc3s2)C(=O)c2ccccc21 | 0 mm | 0 mm | 8 mm | 0 mm | 11.7 mm | 0 mm | 24 mm | 15 mm | 15 mm | 8 mm | inactive | inactive | – | 15.6 µg/mL (≈ 27 µM) | – | – | 125 µg/mL (≈ 216 µM) | 31.2 µg/mL (≈ 53.9 µM) | – | – |
| O=C1C(SCCCCO)=C(SCCCCO)C(=O)c2ccccc21 | 0 mm | 0 mm | 26 mm | 18 mm | 31 mm | 22 mm | 8 mm | 0 mm | 6 mm | 0 mm | inactive | – | – | 7.8 µg/mL (≈ 21.3 µM) | – | 15.6 µg/mL (≈ 42.6 µM) | 15.6 µg/mL (≈ 42.6 µM) | 31.2 µg/mL (≈ 85.1 µM) | – | – |
| O=C1C(Sc2ncccn2)=C(Sc2ncccn2)C(=O)c2ccccc21 | 0 mm | 0 mm | 9 mm | 6 mm | 11.7 mm | 6.7 mm | 7 mm | 6 mm | 9 mm | 7 mm | – | – | – | 125 µg/mL (≈ 330 µM) | – | 62.5 µg/mL (≈ 165 µM) | 500 µg/mL (≈ 1320 µM) | 500 µg/mL (≈ 1320 µM) | – | – |
| O=C1C(SCc2ccc(Cl)cc2)=C(SCc2ccc(Cl)cc2)C(=O)c2ccccc21 | 0 mm | 0 mm | 0 mm | 0 mm | 0 mm | 0 mm | 7.4 mm | 0 mm | 0 mm | 0 mm | inactive | inactive | – | 15.6 µg/mL (≈ 33.1 µM) | – | – | 125 µg/mL (≈ 265 µM) | 31.2 µg/mL (≈ 66.2 µM) | – | – |
| O=C1C2=C(SCCSCCSC3=C(SCCSCCS2)C(=O)c2ccccc2C3=O)C(=O)c2ccccc21 | 0 mm | 0 mm | 0 mm | 0 mm | 0 mm | 0 mm | 0 mm | 0 mm | 0 mm | 0 mm | inactive | inactive | inactive | 31.2 µg/mL (≈ 50.6 µM) | inactive | – | – | – | – | – |
| NYSTATIN | – | – | – | – | – | – | – | – | – | – | – | – | – | – | – | – | – | – | 19 mm | – |
| O=C1C(SCc2ccco2)=C(SCc2ccco2)C(=O)c2ccccc21 | 0 mm | 0 mm | 7 mm | 0 mm | 10.4 mm | 7.7 mm | 0 mm | 0 mm | 10 mm | 8 mm | inactive | inactive | – | 15.6 µg/mL (≈ 40.8 µM) | – | – | – | 62.5 µg/mL (≈ 163 µM) | – | – |
| CCOC1=C(SCc2c(C)cc(C)cc2C)C(=O)c2ccccc2C1=O | 0 mm | 0 mm | 0 mm | 0 mm | 0 mm | 0 mm | 0 mm | 0 mm | 0 mm | 0 mm | inactive | inactive | inactive | 62.5 µg/mL (≈ 171 µM) | inactive | – | – | – | – | – |
| O=C1C(SCCCCCCCCCO)=C(SCCCCCCCCCO)C(=O)c2ccccc21 | 0 mm | 0 mm | 0 mm | 0 mm | 0 mm | 0 mm | 0 mm | 0 mm | 6 mm | 0 mm | inactive | – | – | – | inactive | 250 µg/mL (≈ 493 µM) | – | – | – | inactive |
| Cc1cc(C)c(CSC2=C(SCc3c(C)cc(C)cc3C)C(=O)c3ccccc3C2=O)c(C)c1 | 0 mm | 0 mm | 0 mm | 0 mm | 0 mm | 0 mm | 0 mm | 0 mm | 0 mm | 0 mm | inactive | inactive | inactive | 125 µg/mL (≈ 257 µM) | inactive | – | – | – | – | – |
| O=C1CCSC2=C(SCCC(=O)OCC3(CO1)COC(=O)CCSC1=C(SCCC(=O)OC3)C(=O)c3ccccc3C1=O)C(=O)c1ccccc1C2=O | 0 mm | 0 mm | 0 mm | 0 mm | 0 mm | 0 mm | 0 mm | 0 mm | 0 mm | 0 mm | inactive | inactive | inactive | 15.6 µg/mL (≈ 19.6 µM) | inactive | – | – | – | – | – |
